Results from ChEMBL document CHEMBL1157639, “Identification of inhibitors of drug-resistant Candida albicans strains from a library of bicyclic peptidomimetic compounds” (2010).

What was measured:
[1] = tested on: Candida albicans; assay: Antifungal activity against pharmacoresistant Candida albicans AIDS68 infected in Wistar rat estrogen-dependent fungal vaginitis model assessed as fungal burden at 10 uM administered intravaginally 48 hrs after fungal infection measured on day 28 after infection; type: functional, Vagina
In short: (§1)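 Oophorectomized female Wistar rats (80-100 g) got 0.5 mg estradiol benzoate s.c. Six days later they were inoculated intravaginally with >10⁷ YPD-grown yeast cells (28 °C, washed, hemocytometer-counted) in 0.1 mL saline. Treatment was given intravaginally at 1, 24 and 48 h post-challenge. Burden was counted by culturing 100 μL vaginal fluid on Sabouraud-chloramphenicol (50 μg/mL) agar, as CFU/mL ×1000, through day 28.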

[2] = tested on: Candida albicans; assay: Antifungal activity against pharmacoresistant Candida albicans AIDS68 infected in Wistar rat estrogen-dependent fungal vaginitis model assessed as fungal burden at 10 uM administered intravaginally 48 hrs after fungal infection measured on day 14 after infection; type: functional, Vagina; in short: as §1
[3] = tested on: Candida albicans; assay: Antifungal activity against pharmacoresistant Candida albicans AIDS68 infected in Wistar rat estrogen-dependent fungal vaginitis model assessed as fungal burden at 10 uM administered intravaginally 48 hrs after fungal infection measured on day 7 after infection; type: functional, Vagina; in short: as §1
[4] = tested on: Candida albicans; assay: Antifungal activity against pharmacoresistant Candida albicans AIDS68 infected in Wistar rat estrogen-dependent fungal vaginitis model assessed as fungal burden at 10 uM administered intravaginally 48 hrs after fungal infection measured on day 5 after infection; type: functional, Vagina; in short: as §1
[5] = tested on: Candida albicans; assay: Antifungal activity against pharmacoresistant Candida albicans AIDS68 infected in Wistar rat estrogen-dependent fungal vaginitis model assessed as fungal burden at 10 uM administered intravaginally 24 hrs after fungal infection measured on day 2 after infection; type: functional, Vagina; in short: as §1
[6] = tested on: Candida albicans; assay: Antifungal activity against pharmacoresistant Candida albicans AIDS68 infected in Wistar rat estrogen-dependent fungal vaginitis model assessed as fungal burden at 10 uM administered intravaginally 1 hr after fungal infection measured on day 1 after infection; type: functional, Vagina; in short: as §1
[7] = tested on: Candida albicans; assay: Antifungal activity against Candida albicans SA40 infected in Wistar rat estrogen-dependent fungal vaginitis model assessed as fungal burden at 10 uM administered intravaginally 48 hrs after fungal infection measured on day 28 after infection; type: functional, Vagina; in short: as §1
[8] = tested on: Candida albicans; assay: Antifungal activity against Candida albicans SA40 infected in Wistar rat estrogen-dependent fungal vaginitis model assessed as fungal burden at 10 uM administered intravaginally 48 hrs after fungal infection measured on day 21 after infection; type: functional, Vagina
In short: (§2)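 Oophorectomized female Wistar rats (80-100 g), given 0.5 mg estradiol benzoate subcutaneously, were challenged intravaginally six days later with >10⁷ YPD-grown yeast cells in 0.1 mL saline. Compound at 10 μM was instilled intravaginally at 1, 24 and 48 h post-challenge. Vaginal fluid samples (100 μL) were plated on Sabouraud agar with chloramphenicol (50 μg/mL), and burden was expressed as CFU/mL ×1000.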

[9] = tested on: Candida albicans; assay: Antifungal activity against Candida albicans SA40 infected in Wistar rat estrogen-dependent fungal vaginitis model assessed as fungal burden at 10 uM administered intravaginally 48 hrs after fungal infection measured on day 14 after infection; type: functional, Vagina; in short: as §2
[10] = tested on: Candida albicans; assay: Antifungal activity against Candida albicans SA40 infected in Wistar rat estrogen-dependent fungal vaginitis model assessed as fungal burden at 10 uM administered intravaginally 48 hrs after fungal infection measured on day 7 after infection; type: functional, Vagina; in short: as §2
[11] = tested on: Candida albicans; assay: Antifungal activity against Candida albicans SA40 infected in Wistar rat estrogen-dependent fungal vaginitis model assessed as fungal burden at 10 uM administered intravaginally 48 hrs after fungal infection measured on day 5 after infection; type: functional, Vagina; in short: as §2
[12] = tested on: Candida albicans; assay: Antifungal activity against Candida albicans SA40 infected in Wistar rat estrogen-dependent fungal vaginitis model assessed as fungal burden at 10 uM administered intravaginally 24 hrs after fungal infection measured on day 2 after infection; type: functional, Vagina; in short: as §2
[13] = tested on: Candida albicans; assay: Antifungal activity against Candida albicans SA40 infected in Wistar rat estrogen-dependent fungal vaginitis model assessed as fungal burden at 10 uM administered intravaginally 1 hr after fungal infection measured on day 1 after infection; type: functional, Vagina; in short: as §2
[14] = tested on: Candida albicans; assay: Antifungal activity against Candida albicans SA40 infected in Wistar rat estrogen-dependent fungal vaginitis model assessed as fungal burden at 10 uM administered intravaginally 1 hr after fungal infection measured within 1 day of infection; type: functional, Vagina; in short: as §1
[15] = biological target: Secreted aspartic protease 2 (Candida albicans) (UniProt P0CS83); assay: Inhibition of Candida albicans SAP2 at 0.02 uM by spectrophotometry relative to pepstatin A
Chain of Secreted aspartic protease 2 (Candida albicans) (P0CS83 57-398 limits assumed): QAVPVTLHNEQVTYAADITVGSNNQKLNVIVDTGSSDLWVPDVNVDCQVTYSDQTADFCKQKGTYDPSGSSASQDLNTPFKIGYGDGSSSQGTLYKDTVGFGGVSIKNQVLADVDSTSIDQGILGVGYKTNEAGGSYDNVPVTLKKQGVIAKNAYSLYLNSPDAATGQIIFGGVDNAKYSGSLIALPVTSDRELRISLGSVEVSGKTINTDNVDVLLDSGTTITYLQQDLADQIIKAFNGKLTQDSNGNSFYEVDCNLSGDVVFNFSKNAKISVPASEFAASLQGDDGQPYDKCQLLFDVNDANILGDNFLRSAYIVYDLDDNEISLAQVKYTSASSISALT
In short: (§3)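 Sample was mixed with 1% (w/v) BSA substrate in 50 mM sodium citrate, pH 3.2, plus SAP2 protease (1 μg/mL stock solution) and incubated 30 min at 37 °C. The reaction was stopped with 10% TCA, kept 30 min on ice, and centrifuged; supernatant A280 was read. Percent inhibition was taken from ΔOD, with control proteinase minus proteinase plus pepstatin A set as 100%.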

[16] = biological target: Secreted aspartic protease 2 (Candida albicans) (UniProt P0CS83); assay: Inhibition of Candida albicans SAP2 at 20 uM by spectrophotometry relative to pepstatin A; in short: as §3
[17] = biological target: Secreted aspartic protease 2 (Candida albicans) (UniProt P0CS83); assay: Inhibition of Candida albicans SAP2 at 2 uM by spectrophotometry relative to pepstatin A; in short: as §3
[18] = biological target: Secreted aspartic protease 2 (Candida albicans) (UniProt P0CS83); assay: Inhibition of Candida albicans SAP2 at 10 uM by spectrophotometry relative to pepstatin A; in short: as §3
[19] = tested on: Candida albicans; assay: Antifungal activity against pharmacoresistant Candida albicans AIDS68 infected in Wistar rat estrogen-dependent fungal vaginitis model assessed as fungal burden at 10 ug administered intravaginally 48 hrs after fungal infection measured on day 7 after infection; type: functional, Vagina; in short: as §1
[20] = tested on: Candida albicans; assay: Antifungal activity against pharmacoresistant Candida albicans AIDS68 infected in Wistar rat estrogen-dependent fungal vaginitis model assessed as fungal burden at 10 ug administered intravaginally 48 hrs after fungal infection measured on day 5 after infection; type: functional, Vagina; in short: as §1
[21] = tested on: Candida albicans; assay: Antifungal activity against pharmacoresistant Candida albicans AIDS68 infected in Wistar rat estrogen-dependent fungal vaginitis model assessed as fungal burden at 10 ug administered intravaginally 24 hrs after fungal infection measured on day 2 after infection; type: functional, Vagina; in short: as §1
[22] = tested on: Candida albicans; assay: Antifungal activity against pharmacoresistant Candida albicans AIDS68 infected in Wistar rat estrogen-dependent fungal vaginitis model assessed as fungal burden at 10 ug administered intravaginally 1 hr after fungal infection measured on day 1 after infection; type: functional, Vagina; in short: as §1
[23] = tested on: Candida albicans; assay: Antifungal activity against Candida albicans SA40 infected in Wistar rat estrogen-dependent fungal vaginitis model assessed as fungal burden at 10 ug administered intravaginally 48 hrs after fungal infection measured on day 28 after infection; type: functional, Vagina; in short: as §1
[24] = tested on: Candida albicans; assay: Antifungal activity against Candida albicans SA40 infected in Wistar rat estrogen-dependent fungal vaginitis model assessed as fungal burden at 10 ug administered intravaginally 48 hrs after fungal infection measured on day 21 after infection; type: functional, Vagina; in short: as §1
[25] = tested on: Candida albicans; assay: Antifungal activity against Candida albicans SA40 infected in Wistar rat estrogen-dependent fungal vaginitis model assessed as fungal burden at 10 ug administered intravaginally 48 hrs after fungal infection measured on day 14 after infection; type: functional, Vagina; in short: as §1
[26] = tested on: Candida albicans; assay: Antifungal activity against Candida albicans SA40 infected in Wistar rat estrogen-dependent fungal vaginitis model assessed as fungal burden at 10 ug administered intravaginally 48 hrs after fungal infection measured on day 7 after infection; type: functional, Vagina; in short: as §1
[27] = tested on: Candida albicans; assay: Antifungal activity against Candida albicans SA40 infected in Wistar rat estrogen-dependent fungal vaginitis model assessed as fungal burden at 10 ug administered intravaginally 48 hrs after fungal infection measured on day 5 after infection; type: functional, Vagina; in short: as §1
[28] = tested on: Candida albicans; assay: Antifungal activity against Candida albicans SA40 infected in Wistar rat estrogen-dependent fungal vaginitis model assessed as fungal burden at 10 ug administered intravaginally 24 hrs after fungal infection measured on day 2 after infection; type: functional, Vagina; in short: as §1
[29] = tested on: Candida albicans; assay: Antifungal activity against Candida albicans SA40 infected in Wistar rat estrogen-dependent fungal vaginitis model assessed as fungal burden at 10 ug administered intravaginally 1 hr after fungal infection measured on day 1 after infection; type: functional, Vagina; in short: as §1
[30] = tested on: Candida albicans; assay: Antifungal activity against Candida albicans SA40 infected in Wistar rat estrogen-dependent fungal vaginitis model assessed as fungal burden at 10 ug administered intravaginally 1 hr after fungal infection measured within 1 day of infection; type: functional, Vagina; in short: as §1
[31] = tested on: Candida albicans; assay: Antifungal activity against pharmacoresistant Candida albicans AIDS68 infected in Wistar rat estrogen-dependent fungal vaginitis model assessed as fungal burden at 10 ug administered intravaginally 48 hrs after fungal infection measured on day 14 after infection; type: functional, Vagina; in short: as §1
[32] = tested on: Candida albicans; assay: Antifungal activity against pharmacoresistant Candida albicans AIDS68 infected in Wistar rat estrogen-dependent fungal vaginitis model assessed as fungal burden at 10 ug administered intravaginally 48 hrs after fungal infection measured on day 21 after infection; type: functional, Vagina; in short: as §1

SMILES: CC(C)C[C@@H](CO)NC(=O)[C@@H]1O[C@H]2CN(Cc3ccccc3)C(=O)[C@@H]1O2
- Activity [1]: 0 ×10³ CFU/ml
- Activity [2]: 11.2 ×10³ CFU/ml
- Activity [3]: 22.8 ×10³ CFU/ml
- Activity [4]: 26.8 ×10³ CFU/ml
- Activity [5]: 55.4 ×10³ CFU/ml
- Activity [6]: 61.6 ×10³ CFU/ml
- Activity [7]: 2.2 ×10³ CFU/ml
- Activity [8]: 4.2 ×10³ CFU/ml
- Activity [9]: 14 ×10³ CFU/ml
- Activity [10]: 28.8 ×10³ CFU/ml
- Activity [11]: 35.8 ×10³ CFU/ml
- Activity [12]: 58 ×10³ CFU/ml
- Activity [13]: 61 ×10³ CFU/ml
- Activity [14]: 100 ×10³ CFU/ml
- inhibition [15]: 1.4%
- inhibition [16]: 71%
- inhibition [17]: 6.9%
- inhibition [18]: 61%

SMILES: CC(C)CC(=O)N[C@H](C(=O)N[C@H](C(=O)N[C@@H](CC(C)C)[C@@H](O)CC(=O)N[C@@H](C)C(=O)N[C@@H](CC(C)C)[C@@H](O)CC(=O)O)C(C)C)C(C)C [PEPSTATIN]
- Activity [19]: 30 ×10³ CFU/ml
- Activity [20]: 37.2 ×10³ CFU/ml
- Activity [21]: 52 ×10³ CFU/ml
- Activity [22]: 58.4 ×10³ CFU/ml
- Activity [23]: 0 ×10³ CFU/ml
- Activity [24]: 5 ×10³ CFU/ml
- Activity [25]: 9.4 ×10³ CFU/ml
- Activity [26]: 28 ×10³ CFU/ml
- Activity [27]: 32.4 ×10³ CFU/ml
- Activity [28]: 51 ×10³ CFU/ml
- Activity [29]: 56.8 ×10³ CFU/ml
- Activity [30]: >100 ×10³ CFU/ml
- Activity [31]: 19.8 ×10³ CFU/ml
- Activity [32]: 3.8 ×10³ CFU/ml
